# Reference: ChEMBL document CHEMBL3525942, “Disposition and metabolism of [14C]SB-649868, an orexin 1 and 2 receptor antagonist, in humans” (Drug Metab Dispos, 2011)
# What was measured:
# [1] = Drug level in human urine treated with [14C]SB-649868 at 30 mg, po single dose after 0 to 72 hrs by HPLC-MSn analysis; conditions: in vivo, 0-72 h
# Plasma [2] = experiment: Drug level in human plasma assessed as radioactivity treated with [14C]SB-649868 at 30 mg, po single dose after 48 hrs by HPLC-MSn analysis; assay type: ADME, organism-based; parameters: dosed compound name [14C]SB-649868; conditions: in vivo
# Outline: (§1)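 Plasma taken 3, 12, 24 and 48 h after one oral 30 mg [14C] dose, extracted, and run on radio-HPLC: C8 column, 45 mM ammonium acetate pH 3.8 and acetonitrile gradient, 1 ml/min. Fractions collected into scintillant plates and counted 5 min. Extraction recovery measured; data corrected when recovery was <85%. Values are % of plasma radioactivity, BQL 1%; n=7 at 3 and 12 h.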
# [3] = Drug level in human feces treated with [14C]SB-649868 at 30 mg, po single dose by HPLC-MSn analysis; conditions: in vivo
# Plasma [4] = experiment: Drug level in human plasma assessed as radioactivity treated with [14C]SB-649868 at 30 mg, po single dose after 24 hrs by HPLC-MSn analysis; assay type: ADME, organism-based; parameters: dosed compound name [14C]SB-649868; conditions: in vivo
# Outline: as §1
# Plasma [5] = experiment: Drug level in human plasma assessed as radioactivity treated with [14C]SB-649868 at 30 mg, po single dose after 12 hrs by HPLC-MSn analysis; assay type: ADME, organism-based; parameters: dosed compound name [14C]SB-649868; conditions: in vivo
# Outline: as §1
# Plasma [6] = experiment: Drug level in human plasma assessed as radioactivity treated with [14C]SB-649868 at 30 mg, po single dose after 3 hrs by HPLC-MSn analysis; assay type: ADME, organism-based; parameters: dosed compound name [14C]SB-649868; conditions: in vivo
# Outline: as §1
SMILES,Compound recovery [1],Compound recovery (Plasma [2]),Compound recovery [3] [%],Compound recovery (Plasma [4]) [%],Compound recovery (Plasma [5]) [%],Compound recovery (Plasma [6])
Cc1nc(C(=O)N2CCCC[C@H]2CN2C(=O)c3cccc(O)c3CC2O)c(-c2ccc(F)cc2)s1 (stereo not given in full),0.2%,15.1%,2.6,19.3,16.8,6%
Cc1nc(C(=O)N2CCCC[C@H]2Cn2ccc3c(O)cccc3c2=O)c(-c2ccc(F)cc2)s1,Below quantification limit,,0.7,,,
Cc1nc(C(=O)N2CCCC[C@H]2CNC(=O)c2cccc3oc(O)cc23)c(-c2ccc(F)cc2)s1,0.6%,,,,,
Cc1nc(C(=O)N2CCCC[C@H]2CNC(=O)c2cccc(O)c2CC(=O)O)c(-c2ccc(F)cc2)s1,1.5%,< 1,10.3,4.2,6.7,< 1
